The structures appear in SMILES notation.

What all share (format): cell-based
What all share (design): scale not given: the % may be the effect or the level left

For assay [1], the target named is Presenilin-1 (Homo sapiens) (UniProt P49768). Kind of assay: Reduction of human wild type PS1-induced amyloid beta-40 level in CHO cells overexpressing human APP751 at 100 nM after 24 hrs by liquid phase electrochemiluminescence assay relative to control.
Assay [2] deals with CHO. Kind of assay: Reduction of human PS1 delta exon9 mutant-induced amyloid beta-40 level in CHO cells overexpressing human APP751 at 100 nM after 24 hrs by liquid phase electrochemiluminescence assay relative to control. The method, boiled down:
(§1)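 APP751 CHO cells stably expressing PS1-ΔExon9, PS1-L166P or PS1-WT, cultured in parallel in serum-containing medium. Treated 24 h with increasing γ-secretase inhibitor concentrations or DMSO. Conditioned-media Abeta40/Abeta42 quantified by LPECL against synthetic peptide standards (16–2000 pg/ml). Duplicates normalized to DMSO. n = 3, one-way ANOVA with Dunnett's test versus PS1-WT.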

For assay [3], the system named is Presenilin-1 (Homo sapiens), P49768 [L166P]. Kind of assay: Reduction of human PS1 L166P mutant-induced amyloid beta-40 level in CHO cells overexpressing human APP751 at 100 nM after 24 hrs by liquid phase electrochemiluminescence assay relative to control. The method, boiled down: as §1
Assay [4] concerns the target Presenilin-1 (Homo sapiens) (UniProt P49768). Kind of assay: Reduction of human wild type PS1-induced amyloid beta-42 level in CHO cells overexpressing human APP751 at 100 nM after 24 hrs by liquid phase electrochemiluminescence assay relative to control.
Assay [5] relates to CHO. Kind of assay: Reduction of human PS1 delta exon9 mutant-induced amyloid beta-42 level in CHO cells overexpressing human APP751 at 100 nM after 24 hrs by liquid phase electrochemiluminescence assay relative to control. In outline:
as §1

For assay [6], the system named is Presenilin-1 (Homo sapiens), P49768 [L166P]. Kind of assay: Reduction of human PS1 L166P mutant-induced amyloid beta-42 level in CHO cells overexpressing human APP751 at 100 nM after 24 hrs by liquid phase electrochemiluminescence assay relative to control. The method, boiled down: as §1
Assay [7] concerns the target Presenilin-1 (Homo sapiens) (UniProt P49768). Kind of assay: Reduction of human wild type PS1-induced amyloid beta-40 level in CHO cells overexpressing human APP751 at 25 nM after 24 hrs by liquid phase electrochemiluminescence assay relative to control.
Assay [8] deals with CHO. Kind of assay: Reduction of human PS1 delta exon9 mutant-induced amyloid beta-40 level in CHO cells overexpressing human APP751 at 25 nM after 24 hrs by liquid phase electrochemiluminescence assay relative to control. The method, boiled down: as §1
For assay [9], the system named is Presenilin-1 (Homo sapiens), P49768 [L166P]. Kind of assay: Reduction of human PS1 L166P mutant-induced amyloid beta-40 level in CHO cells overexpressing human APP751 at 25 nM after 24 hrs by liquid phase electrochemiluminescence assay relative to control. In outline: as §1
The target in assay [10] is Presenilin-1 (Homo sapiens) (UniProt P49768). Kind of assay: Reduction of human wild type PS1-induced amyloid beta-40 level in CHO cells overexpressing human APP751 at 50 nM after 24 hrs by liquid phase electrochemiluminescence assay relative to control.
Assay [11] relates to CHO. Kind of assay: Reduction of human PS1 delta exon9 mutant-induced amyloid beta40 level in CHO cells overexpressing human APP751 at 50 nM after 24 hrs by liquid phase electrochemiluminescence assay relative to control.
Assay [12] concerns Presenilin-1 (Homo sapiens), P49768 [L166P]. Kind of assay: Reduction of human PS1 L166P mutant-induced amyloid beta-40 level in CHO cells overexpressing human APP751 at 50 nM after 24 hrs by liquid phase electrochemiluminescence assay relative to control. In outline: as §1
The target in assay [13] is Presenilin-1 (Homo sapiens) (UniProt P49768). Kind of assay: Reduction of human wild type PS1-induced amyloid beta-42 level in CHO cells overexpressing human APP751 at 25 nM after 24 hrs by liquid phase electrochemiluminescence assay relative to control.
Assay [14] deals with CHO. Kind of assay: Reduction of human PS1 delta exon9 mutant-induced amyloid beta-42 level in CHO cells overexpressing human APP751 at 25 nM after 24 hrs by liquid phase electrochemiluminescence assay relative to control. The method, boiled down: as §1
In assay [15] the test system is Presenilin-1 (Homo sapiens), P49768 [L166P]. Kind of assay: Reduction of human PS1 L166P mutant-induced amyloid beta42 level in CHO cells overexpressing human APP751 at 25 nM after 24 hrs by liquid phase electrochemiluminescence assay relative to control. The method, boiled down:
as §1

Assay [16] addresses Presenilin-1 (Homo sapiens) (UniProt P49768). Kind of assay: Reduction of human wild type PS1-induced amyloid beta-42 level in CHO cells overexpressing human APP751 at 50 nM after 24 hrs by liquid phase electrochemiluminescence assay relative to control.
In assay [17] the test system is CHO. Kind of assay: Reduction of human PS1 delta exon9 mutant-induced amyloid beta-42 level in CHO cells overexpressing human APP751 at 50 nM after 24 hrs by liquid phase electrochemiluminescence assay relative to control.
Assay [18] relates to Presenilin-1 (Homo sapiens), P49768 [L166P]. Kind of assay: Reduction of human PS1 L166P mutant-induced amyloid beta42 level in CHO cells overexpressing human APP751 at 50 nM after 24 hrs by liquid phase electrochemiluminescence assay relative to control. The method, boiled down: as §1

For the molecule `C[C@H](NC(=O)Cc1cc(F)cc(F)c1)C(=O)N[C@H](C(=O)OC(C)(C)C)c1ccccc1`, the Activity in assay [1] came out at 5.82%; with CHO [2], 60.8%; in [3], 14.9%; in assay [4], 8.13%; in the assay with CHO [5], 65.9%; in assay [6], 34.5%. In addition, the Activity came out at 33.8% in assay [7]; 101% with CHO [8]; 54.4% in [9]; 14.6% in [10]; 90.2% in the assay on CHO [11]; 30.3% in assay [12]. For the same molecule, the Activity in assay [13] was 44%; in the assay with CHO [14], 107%; in [15], 72.3%; in assay [16], 18.8%; in the assay with CHO [17], 94.9%; in [18], 50.3%.
